Reference: ChEMBL document CHEMBL1128693, “Novel cytotoxic 3'-(tert-butyl) 3'-dephenyl analogs of paclitaxel and docetaxel” (J Med Chem, 1995)
≈ marks a conversion by molar mass, not a printed value.

How the values were obtained:
[1] = system: B16; experiment: The compound was tested for Cytotoxic concentration against B16 melanoma cells relative to paclitaxel; format: functional; conditions: Mus musculus, B16, read-out: ED50
[2] = molecular target: T1, Tubulin (Bos taurus) (UniProt Q6B856+Q862L2+Q862F3); experiment: Promotion of tubulin polymerization
[3] = molecular target: T1, Tubulin (Bos taurus); experiment: ED50 relative to paclitaxel in promoting tubulin polymerization
[4] = system: B16; experiment: The compound was tested for Cytotoxic concentration against B16 melanoma cells.; format: functional; conditions: Mus musculus, B16, read-out: ED50
[5] = Water solubility relative to Paclitaxel solubility; format: ADME; conditions: buffer
Outline: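 Solubility in water by HPLC on a phenyl column: mobile phase A, 50% methanol/50% water; mobile phase B, acetonitrile. About 0.4 mg compound placed in 9 mL water in a 10 mL volumetric flask, sonicated 15 min in cold water. Quantified against a methanol standard curve (about 0.5 mg/mL serially diluted) of concentration vs HPLC peak area. Reported in µg/mL and as a ratio to paclitaxel solubility.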

[6] = Water solubility of the compound; format: ADME; conditions: read-out: S
Outline: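 Aqueous solubility by HPLC on a phenyl column. Mobile phases were 50% methanol/water and acetonitrile. The standard curve came from about 0.5 mg sample in 1 mL methanol with serial dilutions, plotting concentration against HPLC peak area. For samples, about 0.4 mg was placed in 9 mL water and sonicated 15 min in a cold-water bath.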

[7] = Ratio of ED50 in microtubule assembly in presence of paclitaxel to only compound; format: functional
Outline: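 Bovine brain tubulin purified by three temperature-dependent assembly-disassembly cycles plus phosphocellulose-biogel P-10 chromatography, cleared at 27000g for 10 min. Varied compound levels incubated with 10 μM tubulin and 0.5 mM GTP in PEM buffer (0.1 M Pipes pH 6.9, 1 mM MgSO₄, 1 mM EGTA), 37 °C, 15 min. Spun at 40000g for 4 min; supernatant protein by Bradford. […] Ratio against paclitaxel ED50.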

SMILES: CCCCOC(=O)N[C@H]([C@@H](O)C(=O)O[C@H]1C[C@@]2(O)[C@@H](OC(=O)c3ccccc3)[C@@H]3[C@]4(OC(C)=O)CO[C@@H]4C[C@H](O)[C@@]3(C)C(=O)[C@H](O)C(=C1C)C2(C)C)C(C)(C)C
- EC50 [1]: 31.3 nM
- ED50 [2]: 800 nM
- ED50 [3]: 930 nM
- EC50 [4]: 64 nM
- Ratio [5]: 90
- solubility [6]: 27 µg/mL (≈ 34.3 µM)

SMILES: CCC(C)(C)OC(=O)N[C@H]([C@@H](O)C(=O)O[C@H]1C[C@@]2(O)[C@@H](OC(=O)c3ccccc3)[C@@H]3[C@]4(OC(C)=O)CO[C@@H]4C[C@H](O)[C@@]3(C)C(=O)[C@H](O)C(=C1C)C2(C)C)C(C)(C)C
- EC50 [1]: 31.3 nM
- ED50 [2]: 420 nM
- ED50 [3]: 930 nM
- EC50 [4]: 18 nM
- Ratio [5]: 87
- solubility [6]: 26 µg/mL (≈ 32.4 µM)

SMILES: CC(=O)O[C@@]12CO[C@@H]1C[C@H](O)[C@@]1(C)C(=O)[C@H](O)C3=C(C)[C@@H](OC(=O)[C@H](O)[C@@H](NC(=O)OC(C)(C)C)c4ccccc4)C[C@@](O)([C@@H](OC(=O)c4ccccc4)[C@H]21)C3(C)C.O.O.O [DOCETAXEL]
- EC50 [1]: 27 nM
- ED50 [2]: 510 nM
- ED50 [3]: 1140 nM
- Ratio [7]: 0.45
- EC50 [4]: 11 nM
- Ratio [5]: 17
- solubility [6]: 5 µg/mL

SMILES: CC(=O)O[C@@]12CO[C@@H]1C[C@H](O)[C@@]1(C)C(=O)[C@H](O)C3=C(C)[C@@H](OC(=O)[C@H](O)[C@@H](NC(=O)OC(C)(C)C)C(C)(C)C)C[C@@](O)([C@@H](OC(=O)c4ccccc4)[C@H]21)C3(C)C
- EC50 [1]: 31.3 nM
- ED50 [2]: 350 nM
- ED50 [3]: 930 nM
- EC50 [4]: 12.5 nM
- Ratio [5]: 93
- solubility [6]: 28 µg/mL (≈ 35.5 µM)

SMILES: CC(=O)O[C@H]1C(=O)[C@@]2(C)[C@H]([C@H](OC(=O)c3ccccc3)[C@]3(O)C[C@H](OC(=O)[C@H](O)[C@@H](NC(=O)c4ccccc4)c4ccccc4)C(C)=C1C3(C)C)[C@]1(OC(C)=O)CO[C@@H]1C[C@@H]2O [PACLITAXEL]
- Ratio [5]: 1
- solubility [6]: 0.3 µg/mL (≈ 0.351 µM)

SMILES: CC(=O)O[C@@]12CO[C@@H]1C[C@H](O)[C@@]1(C)C(=O)[C@H](O)C3=C(C)[C@@H](OC(=O)[C@H](O)[C@@H](NC(=O)C(C)(C)C)C(C)(C)C)C[C@@](O)([C@@H](OC(=O)c4ccccc4)[C@H]21)C3(C)C
- EC50 [1]: 29 nM
- ED50 [2]: 1350 nM
- ED50 [3]: 1050 nM
- Ratio [7]: 1.3
- EC50 [4]: 930 nM

SMILES: CC(=O)O[C@@]12CO[C@@H]1C[C@H](O)[C@@]1(C)C(=O)[C@H](O)C3=C(C)[C@@H](OC(=O)[C@H](O)[C@@H](NC(=O)CC(C)(C)C)C(C)(C)C)C[C@@](O)([C@@H](OC(=O)c4ccccc4)[C@H]21)C3(C)C
- EC50 [1]: 29 nM
- ED50 [2]: 500 nM
- ED50 [3]: 1050 nM
- EC50 [4]: 104 nM
- Ratio [5]: 87
- solubility [6]: 26 µg/mL (≈ 33.1 µM)

SMILES: CC(=O)O[C@@]12CO[C@@H]1C[C@H](O)[C@@]1(C)C(=O)[C@H](O)C3=C(C)[C@@H](OC(=O)[C@H](O)[C@@H](NC(=O)NC(C)(C)C)C(C)(C)C)C[C@@](O)([C@@H](OC(=O)c4ccccc4)[C@H]21)C3(C)C
- EC50 [1]: 29 nM
- ED50 [2]: 630 nM
- ED50 [3]: 1050 nM
- EC50 [4]: 26 nM
- Ratio [5]: 97
- solubility [6]: 29 µg/mL (≈ 36.9 µM)

SMILES: CCCCCCOC(=O)N[C@H]([C@@H](O)C(=O)O[C@H]1C[C@@]2(O)[C@@H](OC(=O)c3ccccc3)[C@@H]3[C@]4(OC(C)=O)CO[C@@H]4C[C@H](O)[C@@]3(C)C(=O)[C@H](O)C(=C1C)C2(C)C)C(C)(C)C
- EC50 [1]: 31.3 nM
- ED50 [2]: 2100 nM
- ED50 [3]: 930 nM
- Ratio [7]: 2.3
- EC50 [4]: 370 nM

SMILES: CC(=O)O[C@@]12CO[C@@H]1C[C@H](O)[C@@]1(C)C(=O)[C@H](O)C3=C(C)[C@@H](OC(=O)[C@H](O)[C@@H](NC(=O)c4ccccc4)C(C)(C)C)C[C@@](O)([C@@H](OC(=O)c4ccccc4)[C@H]21)C3(C)C
- ED50 [2]: 1700 nM
- ED50 [3]: 930 nM
- Ratio [5]: 9.3
- solubility [6]: 2.8 µg/mL (≈ 3.54 µM)

SMILES: CC(=O)O[C@@]12CO[C@@H]1C[C@H](O)[C@@]1(C)C(=O)[C@H](O)C3=C(C)[C@@H](OC(=O)[C@H](O)[C@@H](NC(=O)Nc4ccccc4)C(C)(C)C)C[C@@](O)([C@@H](OC(=O)c4ccccc4)[C@H]21)C3(C)C
- EC50 [1]: 26.8 nM
- ED50 [2]: 330 nM
- ED50 [3]: 1040 nM
- EC50 [4]: 18.8 nM
- Ratio [5]: 4.7
- solubility [6]: 1.4 µg/mL (≈ 1.74 µM)

SMILES: CC(=O)O[C@@]12CO[C@@H]1C[C@H](O)[C@@]1(C)C(=O)[C@H](O)C3=C(C)[C@@H](OC(=O)[C@H](O)[C@@H](NC(=O)OCC(C)C)C(C)(C)C)C[C@@](O)([C@@H](OC(=O)c4ccccc4)[C@H]21)C3(C)C
- ED50 [2]: 500 nM
- ED50 [3]: 930 nM
- Ratio [5]: 93
- solubility [6]: 28 µg/mL (≈ 35.5 µM)

SMILES: CC(=O)O[C@@]12CO[C@@H]1C[C@H](O)[C@@]1(C)C(=O)[C@H](O)C3=C(C)[C@@H](OC(=O)[C@H](O)[C@@H](/N=C(/S)NC(C)(C)C)C(C)(C)C)C[C@@](O)([C@@H](OC(=O)c4ccccc4)[C@H]21)C3(C)C
- EC50 [1]: 24.4 nM
- ED50 [2]: 3200 nM
- ED50 [3]: 900 nM
- Ratio [7]: 3.6
- EC50 [4]: > 1000 nM

SMILES: CC(=O)O[C@@]12CO[C@@H]1C[C@H](O)[C@@]1(C)C(=O)[C@H](O)C3=C(C)[C@@H](OC(=O)[C@H](O)[C@@H](NC(=O)Oc4ccccc4)C(C)(C)C)C[C@@](O)([C@@H](OC(=O)c4ccccc4)[C@H]21)C3(C)C
- EC50 [1]: 31.3 nM
- ED50 [2]: 1300 nM
- ED50 [3]: 930 nM
- Ratio [7]: 1.4
- EC50 [4]: > 1000 nM
